Source: ChEMBL document CHEMBL1125826, “Synthesis and biological activity of 5-amino- and 5-hydroxyquinolones, and the overwhelming influence of the remote N1-substituent in determining the structure-activity relationship” (1991)
Values after ≈ are worked out from the molar mass of the structure shown.

Columns and labels:
Assay type in all cases: functional
Bacteria [1] = assay: MIC ratio measured as the mean MICs of gram-negative bacteria
Method in brief: (§1)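 Geometric mean of the microtitration MICs (µg/mL) over the Gram-negative organisms, and separately over the Gram-positive organisms, of the 10-strain panel; individual MICs averaged from multiple experiments.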

Bacteria [2] = assay: MIC ratio measured as the mean MICs of gram-positive bacteria; method in brief: as §1
[3] = target: DNA gyrase (Escherichia coli) (UniProt P0AES6+P0AES4); assay: Minimum inhibitory concentration against Escherichia coli DNA-gyrase in supercoiling assay
Staphylococcus aureus [4] = assay: Antibacterial activity was determined against gram positive organism, Staphylococcus aureus UC76
Method in brief: (§2)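 MIC (µg/mL) by standard microtitration against a panel of 10 Gram-positive and Gram-negative organisms; values averaged from multiple experiments.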

Escherichia coli = assay: Antibacterial activity was determined against gram negative organism, Escherichia coli vogel; settings: Escherichia coli; read-out: MIC; method in brief: as §2
Streptococcus pneumoniae = assay: Antibacterial activity was determined against gram positive organism, Streptococcus pneumoniae SV-1; settings: Streptococcus pneumoniae; read-out: MIC; method in brief: as §2
Staphylococcus aureus [5] = assay: Antibacterial activity was determined against gram positive organism, Staphylococcus aureus H228; settings: Staphylococcus aureus; read-out: MIC; method in brief: as §2
Enterobacter cloacae = assay: Antibacterial activity was determined against gram negative organism, Enterobacter cloacae MA2646; settings: Enterobacter cloacae; read-out: MIC
Enterococcus faecalis = assay: Antibacterial activity was determined against gram positive organism, Streptococcus faecalis MGH-2; settings: Enterococcus faecalis; read-out: MIC; method in brief: as §2
Bacteria [6] = assay: Antibacterial activity was determined against gram negative organism, Providencia rettgeri. M1771; settings: Bacteria; read-out: MIC; method in brief: as §2
Pseudomonas aeruginosa = assay: Antibacterial activity was determined against gram negative organism, Pseudomonas aeruginosa UI-18; settings: Pseudomonas aeruginosa; read-out: MIC; method in brief: as §2
Klebsiella pneumoniae = assay: Antibacterial activity was determined against gram negative organism, Klebsiella pneumoniae MGH-2; settings: Klebsiella pneumoniae; read-out: MIC; method in brief: as §2
Streptococcus pyogenes = assay: Antibacterial activity was determined against gram positive organism, Streptococcus pyogenes C203; settings: Streptococcus pyogenes; read-out: MIC; method in brief: as §2
[7] = Staphylococcus aureus, read-out: MIC

| SMILES | Geometric mean MIC over Gram-negative bacteria (µg/mL) (Bacteria [1]) | Geometric mean MIC over Gram-positive bacteria (µg/mL) (Bacteria [2]) | MIC [3] [µg/mL] | MIC (Staphylococcus aureus [4]) [µg/mL] | MIC (Escherichia coli) [µg/mL] | MIC (Streptococcus pneumoniae) [µg/mL] | MIC (Staphylococcus aureus [5]) [µg/mL] | MIC (Enterobacter cloacae) [µg/mL] | MIC (Enterococcus faecalis) [µg/mL] | MIC (Bacteria [6]) [µg/mL] | MIC (Pseudomonas aeruginosa) [µg/mL] | MIC (Klebsiella pneumoniae) [µg/mL] | MIC (Streptococcus pyogenes) [µg/mL] | MIC (Staphylococcus aureus [4]; [7]) [µg/mL] |
| --- | --- | --- | --- | --- | --- | --- | --- | --- | --- | --- | --- | --- | --- | --- |
| CCNCC1CCN(c2cc3c(cc2F)c(=O)c(C(=O)O)cn3CC)C1 (configuration not stated) | 0.6 | 0.15 | 2.5 (≈ 6.92 µM) | 0.1 (≈ 0.277 µM) | 0.1 (≈ 0.277 µM) | 0.2 (≈ 0.553 µM) | 0.2 (≈ 0.553 µM) | 0.4 (≈ 1.11 µM) | 0.2 (≈ 0.553 µM) | 1.6 (≈ 4.43 µM) | 3.1 (≈ 8.58 µM) | 0.4 (≈ 1.11 µM) | 0.1 (≈ 0.277 µM) | – |
| CCn1cc(C(=O)O)c(=O)c2c(N)c(F)c(N3CCNCC3)c(F)c21 | 0.26 | 1.15 | 2.5 (≈ 7.1 µM) | – | 0.1 (≈ 0.284 µM) | 1.6 (≈ 4.54 µM) | 1.6 (≈ 4.54 µM) | 0.2 (≈ 0.568 µM) | 1.6 (≈ 4.54 µM) | 0.4 (≈ 1.14 µM) | 0.8 (≈ 2.27 µM) | 0.2 (≈ 0.568 µM) | 3.1 (≈ 8.8 µM) | 0.2 (≈ 0.568 µM) |
| CCNCC1CCN(c2cc3c(c(N)c2F)c(=O)c(C(=O)O)cn3CC)C1 (configuration not stated) | 4.15 | 0.46 | 7.5 (≈ 19.9 µM) | – | 0.8 (≈ 2.13 µM) | 0.4 (≈ 1.06 µM) | 0.8 (≈ 2.13 µM) | 1.6 (≈ 4.25 µM) | 0.8 (≈ 2.13 µM) | 12.5 (≈ 33.2 µM) | 25 (≈ 66.4 µM) | 3.1 (≈ 8.24 µM) | 0.8 (≈ 2.13 µM) | 0.1 (≈ 0.266 µM) |
| CCn1cc(C(=O)O)c(=O)c2cc(F)c(N3CCNC(C)C3)cc21 (configuration not stated) | 0.23 | 1.05 | 2.5 (≈ 7.5 µM) | 0.2 (≈ 0.6 µM) | 0.1 (≈ 0.3 µM) | 1.6 (≈ 4.8 µM) | 1.6 (≈ 4.8 µM) | 0.1 (≈ 0.3 µM) | 1.6 (≈ 4.8 µM) | 0.2 (≈ 0.6 µM) | 1.6 (≈ 4.8 µM) | 0.2 (≈ 0.6 µM) | 1.6 (≈ 4.8 µM) | – |
| CCn1cc(C(=O)O)c(=O)c2cc(F)c(N3CCNC(C)C3)c(F)c21 (configuration not stated) [LOMEFLOXACIN] | 0.26 | 1.58 | 2.5 (≈ 7.12 µM) | 0.4 (≈ 1.14 µM) | 0.1 (≈ 0.285 µM) | 1.6 (≈ 4.55 µM) | 1.6 (≈ 4.55 µM) | 0.1 (≈ 0.285 µM) | 3.1 (≈ 8.82 µM) | 0.4 (≈ 1.14 µM) | 1.6 (≈ 4.55 µM) | 0.2 (≈ 0.569 µM) | 3.1 (≈ 8.82 µM) | – |

Continued by falling MIC [3], values first:

| Geometric mean MIC over Gram-negative bacteria (µg/mL) (Bacteria [1]) | Geometric mean MIC over Gram-positive bacteria (µg/mL) (Bacteria [2]) | MIC [3] [µg/mL] | MIC (Staphylococcus aureus [4]) [µg/mL] | MIC (Escherichia coli) [µg/mL] | MIC (Streptococcus pneumoniae) [µg/mL] | MIC (Staphylococcus aureus [5]) [µg/mL] | MIC (Enterobacter cloacae) [µg/mL] | MIC (Enterococcus faecalis) [µg/mL] | MIC (Bacteria [6]) [µg/mL] | MIC (Pseudomonas aeruginosa) [µg/mL] | MIC (Klebsiella pneumoniae) [µg/mL] | MIC (Streptococcus pyogenes) [µg/mL] | MIC (Staphylococcus aureus [4]; [7]) [µg/mL] | SMILES |
| --- | --- | --- | --- | --- | --- | --- | --- | --- | --- | --- | --- | --- | --- | --- |
| 0.79 | 3.17 | 3.8 (≈ 10.4 µM) | 0.8 (≈ 2.19 µM) | 0.2 (≈ 0.547 µM) | 6.3 (≈ 17.2 µM) | 1.6 (≈ 4.38 µM) | 0.2 (≈ 0.547 µM) | 6.3 (≈ 17.2 µM) | 1.6 (≈ 4.38 µM) | 12.5 (≈ 34.2 µM) | 0.4 (≈ 1.09 µM) | 6.3 (≈ 17.2 µM) | – | CCn1cc(C(=O)O)c(=O)c2cc(F)c(N3CC(C)NC(C)C3)c(F)c21 (configuration not stated) |
| 0.17 | 0.27 | 2.5 (≈ 7.41 µM) | 0.1 (≈ 0.296 µM) | 0.1 (≈ 0.296 µM) | 0.4 (≈ 1.19 µM) | 0.4 (≈ 1.19 µM) | 0.1 (≈ 0.296 µM) | 0.4 (≈ 1.19 µM) | 0.2 (≈ 0.593 µM) | 0.4 (≈ 1.19 µM) | 0.2 (≈ 0.593 µM) | 0.2 (≈ 0.593 µM) | – | CCn1cc(C(=O)O)c(=O)c2cc(F)c(N3CCC(N)C3)c(F)c21 (configuration not stated) |
| 0.35 | 1.2 | 2.5 (≈ 7.08 µM) | – | 0.2 (≈ 0.566 µM) | 1.6 (≈ 4.53 µM) | 1.6 (≈ 4.53 µM) | 0.2 (≈ 0.566 µM) | 3.1 (≈ 8.77 µM) | 0.4 (≈ 1.13 µM) | 0.8 (≈ 2.26 µM) | 0.4 (≈ 1.13 µM) | 1.6 (≈ 4.53 µM) | 0.2 (≈ 0.566 µM) | CCn1cc(C(=O)O)c(=O)c2c(O)c(F)c(N3CCC(N)C3)c(F)c21 (configuration not stated) |
| 0.15 | 0.087 | 0.75 (≈ 1.8 µM) | 0.025 (≈ 0.0599 µM) | 0.05 (≈ 0.12 µM) | 0.1 (≈ 0.24 µM) | 0.1 (≈ 0.24 µM) | 0.05 (≈ 0.12 µM) | 0.2 (≈ 0.479 µM) | 0.2 (≈ 0.479 µM) | 1.6 (≈ 3.83 µM) | 0.1 (≈ 0.24 µM) | 0.1 (≈ 0.24 µM) | – | CC1CN(c2cc3c(cc2F)c(=O)c(C(=O)O)cn3-c2ccc(F)cc2F)CCN1 (configuration not stated) [TEMAFLOXACIN] |
